# Experimental data: publication PMC5564211 (European journal of medicinal chemistry, 2017)
# Assays:
# α1-adrenoceptors = test: [3H]prazosin binding displacement; set-up: species or system mouse; details: [3H]prazosin displacement; for IC50: values as rounded in text
# Method in brief: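 Competition binding against 1.5 nM [³H]prazosin in mouse hippocampal homogenate, with test compound added over a range of concentrations to build concentration–effect displacement curves. IC50 is derived by non-linear regression curve fitting. Each ligand's fitted curve is compared statistically with reference-ligand curves.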
# mouse [1] = details: mice, previously published studies; cited from earlier work
# mouse [2] = test: Locomotor activity assay; format: in vivo; details: mice; for effect on locomotion compared with the same dose of D-22: 1 mg/kg ip, one-way ANOVA, Dunnett's test
# mouse [3] = test: Antidepressant-like activity assay; format: in vivo; details: mice, TST, given alone without SSRI
# Method in brief: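 Mice given test compound were scored for immobility time in the tail suspension test. A saline-treated group served as control. Groups were compared with saline by one-way ANOVA with Dunnett's post-hoc test, with significance set at P < 0.05.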
Molecule,independent antidepressant-like activity (reduction in immobility time) (mouse [3]),IC50 (α1-adrenoceptors),further results
"C[C@]12C[C@H](O)[C@H]3[C@@H](CCC4=CC(=O)CC[C@@]43C)[C@@H]1CC[C@@H]2C(=O)CO [Corticosterone, corticosterone, reference compound]",–,–,inhibition at adrenoceptors (α1-adrenoceptors): weak inhibitor
"CCN1/C(=C/c2ccc3ccccc3[n+]2CC)C=Cc2ccccc21.[I-] [D-22, decynium-22, reference compound]","none of the analogues, including D-22, displayed antidepressant-like activity",–,"effect on immobility time (mouse [1]): without effect on immobility time unless paired with an SSRI; effect on locomotor activity (mouse [2]; 0.1 mg/kg ip, p=0.44): not at 0.1 mg/kg; effect on locomotor activity (mouse [2]; 1.0 mg/kg ip, cumulative beam breaks 60 to 120 minutes following injection): completely suppressed locomotor activity"
"CCOc1ccccc1OCCN[C@H](C)Cc1ccc(OC)c(S(N)(=O)=O)c1 [Tamsulosin, tamsulosin, reference compound]",–,~2 nM,–
"CN1/C(=C\c2cc[n+](C)c3ccccc23)C=Cc2ccccc21.O=C([O-])C(F)(F)F [analogue 1, 1,1′-Dimethyl-2,4′-cyanine trifluoroacetate]",do not impart independent antidepressant-like activity,–,–
"CC(C)[n+]1ccc(/C=C2/C=Cc3ccccc3N2C)c2ccccc21.O=C([O-])C(F)(F)F [analogue 2, 1-Methyl-1′-isopropyl-2,4′-cyanine trifluoroacetate]",do not impart independent antidepressant-like activity,~1000 nM,–
"CCN1/C(=C/c2ccc3cc(Cl)ccc3[n+]2CC)C=Cc2ccccc21.[I-] [analogue 6, (E)-6-Chloro-1-ethyl-2-((1-ethylquinolin-2(1H)-ylidene)methyl)quinolinium iodide]",impart independent antidepressant-like activity,500 nM,effect on locomotion compared with the same dose of D-22 (mouse [2]): affected locomotion significantly less than D-22
"(E)-1-Ethyl-2-((1-ethylquinolin-2(1H)-ylidene)methyl)-6-fluoro-4a,8a-dihydro quinolinium iodide [analogue 5]",impart independent antidepressant-like activity,300 nM,–
"(E)-1-Ethyl-2-((1-ethylquinolin-2(1H)-ylidene)methyl)-6-iodo-4a,8a-dihydro-quinolinium iodide [analogue 7]",do not impart independent antidepressant-like activity,700 nM,effect on locomotion compared with the same dose of D-22 (mouse [2]): affected locomotion significantly less than D-22
